Laboratory results reported in ChEMBL document CHEMBL2396601, “Synthesis and antiprotozoal activity of dicationic m-terphenyl and 1,3-dipyridylbenzene derivatives” (J Med Chem, 2013).
pIC50: −log10 of the molar value. Calls of active or inactive are those of the source. The calls are words filed in the database; no cut-off is given here.

Tests used:
[1] = Selectivity index, ratio of IC50 for rat L6 cells to IC50 for Plasmodium falciparum K1; type: toxicity, cell-based; conditions: L6 cells, read-out: Ratio IC50
Procedure, shortened: (§1)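 Selectivity index is IC50 against L6 rat myoblast cells divided by IC50 against the named parasite.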

[2] = test system: Trypanosoma brucei rhodesiense; assay: Antiprotozoal activity against Trypanosoma brucei rhodesiense STIB900 infected in NMRI mouse assessed as host mean survival days at 25 mg/kg, po qd for 4 days; type: functional
Procedure, shortened: (§2)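 Acute-stage HAT mouse model infected with STIB900. Cure means survival to 60 days after infection with no parasitemia relapse. Mean survival days are counted from infection and use every mouse: relapsed mice, plus cured mice entered as >60 days.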

[3] = test system: Trypanosoma brucei rhodesiense; assay: Antiprotozoal activity against Trypanosoma brucei rhodesiense STIB900 after 72 hrs by Alamar Blue assay; type: functional, organism-based
Procedure, shortened: (§3)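 Uses T. b. rhodesiense STIB900, T. cruzi Tulahuen C2C4 LacZ intracellular amastigotes, or L6 rat myoblasts depending on line.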

Trypanosoma cruzi = assay: Antiprotozoal activity against intracellular amastigote form of Trypanosoma cruzi Tulahuen C2C4 expressing LacZ infected in rat L6 cells after 48 hrs; type: functional, organism-based; conditions: Tulahuen C2C4, L6, 48 h; procedure, shortened: as §3
L6 = assay: Cytotoxicity against rat L6 cells after 72 hrs by Alamar Blue assay; type: cell-based; conditions: L6, 72 h; procedure, shortened: as §3
[4] = Selectivity index, ratio of IC50 for rat L6 cells to IC50 for Trypanosoma cruzi Tulahuen C2C4; type: toxicity, cell-based; conditions: read-out: Ratio IC50; procedure, shortened: as §1
[5] = Selectivity index, ratio of IC50 for rat L6 cells to IC50 for Trypanosoma brucei rhodesiense STIB900; type: toxicity, cell-based; conditions: L6 cells, read-out: Ratio IC50; procedure, shortened: as §1
Plasmodium falciparum = assay: Antiprotozoal activity against chloroquine-resistant Plasmodium falciparum K1 after 48 hrs by [3H]-hypoxanthine incorporation assay; type: functional, organism-based
Leishmania donovani [6] = assay: Antiprotozoal activity against Leishmania donovani promastigotes infected in BALB/c mouse assessed as inhibition of liver parasitemia at 10 mg/kg, po qd for 5 days; type: functional; conditions: 120 h
Procedure, shortened: (§4)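 L. donovani-infected BALB/c mice dosed daily for 5 days, 30 mg/kg ip or 10 mg/kg orally, depending on line.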

Mus musculus [7] = assay: Toxicity in BALB/c mouse assessed as hyperactivity measured after first dose at 30 mg/kg, ip qd for 5 days; type: organism-based; parameters: dose 30 mg/kg, route intraperitoneal; conditions: in vivo, 120 h
Procedure, shortened: (§5)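 Tolerability check before efficacy testing in uninfected BALB/c mice, groups of two, given 30 mg/kg ip daily for five days. Watched for overt toxicity signs such as tremors and hyperactivity after each dose. Mice showing adverse effects were euthanized.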

[8] = Selectivity index, ratio of IC50 for rat L6 cells to IC50 for Leishmania amazonensis; type: toxicity, cell-based; conditions: read-out: Ratio IC50; procedure, shortened: as §1
Leishmania amazonensis = assay: Antiprotozoal activity against intracellular amastigote form of Leishmania amazonensis infected in CD1 mouse macrophages after 72 hrs by […]; type: functional, organism-based
Mus musculus [9] = assay: Toxicity in BALB/c mouse assessed as tremors measured after second dose at 30 mg/kg, ip qd for 5 days; type: organism-based; parameters: dose 30 mg/kg, route intraperitoneal; conditions: in vivo, 120 h; procedure, shortened: as §5
Leishmania donovani [10] = assay: Antiprotozoal activity against Leishmania donovani promastigotes infected in BALB/c mouse assessed as inhibition of liver parasitemia at 30 mg/kg, ip qd for 5 days; type: functional; conditions: 120 h, route intraperitoneal; procedure, shortened: as §4
Mus musculus [11] = assay: Toxicity in BALB/c mouse assessed as mortality at 30 mg/kg, ip qd for 5 days; type: organism-based; parameters: dose 30 mg/kg, route intraperitoneal; conditions: in vivo, 120 h
[12] = test system: Trypanosoma brucei rhodesiense; assay: Antiprotozoal activity against Trypanosoma brucei rhodesiense STIB900 infected in NMRI mouse assessed as reduction of parasitemia relapse at 5 mg/kg, ip qd for 4 days; type: functional, organism-based; parameters: dose 5 mg/kg
Procedure, shortened: (§6)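 Mouse model of acute (early) stage HAT with T. b. rhodesiense STIB900, groups of 4 mice. Amidines dosed intraperitoneally, 4 daily doses of 5 mg/kg or single doses; prodrugs dosed orally, 4 daily doses of 25 mg/kg. Cure means survival to 60 days after infection with no parasitemia relapse. Mean survival days counts all mice, with cured mice scored as >60 days.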

[13] = test system: Trypanosoma brucei rhodesiense; assay: Antiprotozoal activity against Trypanosoma brucei rhodesiense STIB900 infected in NMRI mouse assessed as reduction of parasitemia relapse at 10 mg/kg, ip; type: functional, organism-based; parameters: dose 10 mg/kg; procedure, shortened: as §6
[14] = test system: Trypanosoma brucei rhodesiense; assay: Antiprotozoal activity against Trypanosoma brucei rhodesiense STIB900 infected in NMRI mouse assessed as host mean survival days at 10 mg/kg, ip; type: functional; conditions: route intraperitoneal; procedure, shortened: as §2
[15] = test system: Trypanosoma brucei rhodesiense; assay: Antiprotozoal activity against Trypanosoma brucei rhodesiense STIB900 infected in NMRI mouse assessed as host mean survival days at 5 mg/kg, ip qd for 4 days; type: functional; conditions: route intraperitoneal; procedure, shortened: as §2
[16] = test system: Trypanosoma brucei rhodesiense; assay: Antiprotozoal activity against Trypanosoma brucei rhodesiense STIB900 infected in NMRI mouse assessed as reduction of parasitemia relapse at 25 mg/kg, po qd for 4 days; type: functional, organism-based; parameters: dose 25 mg/kg; procedure, shortened: as §6
[17] = test system: Trypanosoma brucei rhodesiense; assay: Antiprotozoal activity against Trypanosoma brucei rhodesiense STIB900 infected in NMRI mouse assessed as host mean survival days at 5 mg/kg, ip; type: functional; conditions: route intraperitoneal; procedure, shortened: as §2
[18] = test system: Trypanosoma brucei rhodesiense; assay: Antiprotozoal activity against Trypanosoma brucei rhodesiense STIB900 infected in NMRI mouse assessed as reduction of parasitemia relapse at 5 mg/kg, ip; type: functional, organism-based; parameters: dose 5 mg/kg; procedure, shortened: as §6
[19] = Trypanosoma brucei, STIB900, 72 h

Structure (SMILES) | selectivity ratio [1] | MSD [2] [days] | pIC50 [3, 19] | pIC50 (Trypanosoma cruzi) | pIC50 (L6) | selectivity ratio [4] | selectivity ratio [5] | pIC50 (Plasmodium falciparum; Plasmodium falciparum, K1) | selectivity ratio [8] | pIC50 (Leishmania amazonensis) | other results
CO/N=C(/N)c1ccc(-c2cccc(-c3ccc(/C(N)=N\OC)cc3)c2)cc1.Cl.Cl | < 2 | >34.25 | 5.35 | 4.03 | 4.72 | < 1 | 4 | < 5.00 | – | – | –
CCCCCCCCCCCCCCCCOP(=O)([O-])OCC[N+](C)(C)C [MILTEFOSINE] | – | – | – | – | – | – | – | – | – | – | inhibition in vivo at 10 mg/kg (Leishmania donovani [6]): 96%
Cl.Cl.Cl.N=C(Nc1cccc(-c2cc(Cl)cc(-c3cccc(NC(=N)c4ccccn4)c3)c2)c1)c1ccccn1 | 450 | – | 7.72 | 7.28 | 5.60 | 47 | 133 | 8.22 | 26 | 7.02 | Activity (Mus musculus [7]): Toxic; Activity (Mus musculus [9]): Toxic
Cl.Cl.Cl.N=C(Nc1ccc(-c2cc(Cl)cc(-c3cccc(NC(=N)c4ccccn4)c3)c2)cc1)c1ccccn1 | 12 | – | 6.96 | 5.81 | 5.58 | 2 | 24 | 6.66 | 13 | 6.68 | inhibition in vivo at 30 mg/kg (Leishmania donovani [10]): 23%; Activity (Mus musculus [11]): Non-toxic
Cl.Cl.N=C(Nc1ccc(-c2cccc(-c3cccc(NC(=N)c4ccccn4)c3)c2)cc1)c1ccccn1 | 13 | – | 5.71 | 6.41 | 5.57 | 7 | 1 | 6.68 | 22 | 6.91 | Activity (Mus musculus [7]): Toxic; Activity (Mus musculus [9]): Toxic
N=C(N)c1ccc(-c2cccc(-c3ccc(C(=N)N)cn3)c2)nc1 | – | – | – | – | – | – | – | – | – | – | Activity [12]: Active; Activity [13]: Active
Cl.Cl.N=C(N)c1ccc(-c2cccc(-c3ccc(C(=N)N)cc3)c2)cc1 | 1280 | – | 8.40 | 4.15 | 4.51 | < 1 | 8490 | 7.62 | – | – | Activity [12]: Active; MSD [14]: >60 days; MSD [15]: >60 days; Activity [13]: Active
N=C(Nc1ccc(-c2cc(Cl)cc(-c3cccc(NC(=N)c4ccccc4)c3)c2)cc1)c1ccccc1 | 58 | – | 6.75 | 5.69 | 5.64 | 1 | 13 | 7.41 | 2 | 5.99 | –
CO/N=C(\N)c1cccc(-c2cccc(-c3cccc(/C(N)=N\OC)c3)c2)c1.Cl.Cl | 2 | 17.25 | 4.95 | 4.62 | 4.69 | < 1 | 2 | 5.03 | – | – | Activity [16]: inactive
Cl.N=C(N)c1ccc(-c2cccc(-c3ccc(C(=N)N)cn3)c2)nc1 | > 3760 | – | – | – | – | – | > 8820 | – | – | – | pIC50 [3]: 7.77; MSD [14]: >60 days; MSD [15]: >60 days; pIC50 (Plasmodium falciparum): 7.40
CO/N=C(\N)c1ccc(-c2cccc(-c3ccc(/C(N)=N\OC)cn3)c2)nc1.Cl | > 42 | >53.75 | 4.58 | 3.93 | < 3.82 | > 1 | > 6 | 5.45 | – | – | –
CC(C)Oc1cc(NC(=N)c2ccccn2)ccc1-c1cc(Cl)cc(-c2ccccc2)c1 | < 1 | – | 4.49 | 5.38 | 5.01 | 2 | < 1 | < 5.00 | 10 | 6.03 | –
N=C(Nc1cccc(-c2cc(Cl)cc(-c3cccc(NC(=N)c4ccccc4)c3)c2)c1)c1ccccc1 | 58 | – | 6.27 | 5.68 | 5.39 | 2 | 8 | 7.15 | 2 | 5.61 | –
Cl.Cl.N/C(=N/O)c1ccc(-c2cccc(-c3ccc(/C(N)=N\O)cc3)c2)cc1 | – | >51.25 | 4.96 | < 3.82 | < 3.82 | – | > 14 | < 5.00 | – | – | –
Cl.Cl.N=C(N)c1ccc(-c2cccc(-c3ccc(C(=N)N)nc3)c2)cn1 | 1480 | – | 8.22 | 4.36 | 4.65 | < 1 | 3720 | 7.82 | – | – | Activity [12]: Active; MSD [15]: >60 days; MSD [17]: >60 days; Activity [18]: Active
CN(C)CC(=O)O/N=C(\N)c1ccc(-c2cccc(-c3ccc(/C(N)=N\OC(=O)CN(C)C)cn3)c2)nc1 | 129 | >52 | 5.01 | 4.14 | 4.20 | < 1 | 6 | 6.31 | – | – | –
N=C(Nc1ccc(-c2cccc(-c3cccc(NC(=N)c4ccccc4)c3)c2)cc1)c1ccccc1 | 66 | – | 6.20 | 5.67 | 5.60 | 1 | 4 | 7.42 | 3 | 6.04 | –
CC(C)Oc1ccc(NC(=N)c2ccccn2)cc1-c1cc(Cl)cc(-c2ccccc2)c1 | 1 | – | 4.91 | 5.53 | 5.42 | 1 | < 1 | 5.51 | 2 | 5.73 | –
Cl.Cl.N/C(=N\O)c1cccc(-c2cccc(-c3cccc(/C(N)=N\O)c3)c2)c1 | < 1 | 7.25 | 5.59 | 4.95 | 5.25 | < 1 | 2 | 5.08 | – | – | Activity [16]: inactive
